Assay results gathered from unrelated publications.
Lines come from different studies, so protocols differ.
Target: Carbonic anhydrase 2 (CA2, Homo sapiens, UniProt P00918)
Observed: enzyme activity
Action: inhibitor

| SMILES | method | Ki [nM] |
| --- | --- | --- |
| Cc1c(Cl)c(=O)oc2cc(OCCCCSC#N)ccc12 | stopped-flow | > 100000 |
| OC(Cn1cncn1)(Cn1cncn1)c1ccc(F)cc1F | absorbance | 7910 |
| CC(C)CNC(=S)N/N=C/c1ccc(N2CCC(O)CC2)cc1 | – | 716 |
| CCOCCn1c(C2CCN(CCc3ccc(C(C)(C)C(=O)O)cc3)CC2)nc2ccccc21 | absorbance | 8440 |
| CC1CCC(CC(=O)Nc2nnc(S(N)(=O)=O)s2)CC1 (centres unmarked) | stopped-flow | 22.3 |
| OC1CCN(c2ccc(/C=N/NC(=S)Nc3ccc(Cl)cc3)cc2)CC1 | – | 401 |
| Cc1cncc(CN2CCC(=C3c4ccc(Cl)cc4CCc4cccnc43)CC2)c1 | absorbance | 9180 |
| NS(=O)(=O)c1cnc(NC(=O)CC2CCCCC2)s1 | stopped-flow | 54.3 |
| OC1CCN(c2ccc(/C=N/NC(=S)NCCc3ccccc3)cc2)CC1 | – | 656 |
| CN(C)CCC(c1ccccc1)c1ccccn1 (centres unmarked) | absorbance | 14000 |
| CC1(C(=O)Nc2nnc(S(N)(=O)=O)s2)CCC1 | stopped-flow | 29.6 |
| OCCOCCN1CCN(C(c2ccccc2)c2ccc(Cl)cc2)CC1 (centres unmarked) | absorbance | 11500 |
| Cc1ccc(CNC(=S)N/N=C/c2ccc(N3CCC(O)CC3)cc2)cc1 | – | 778 |
| C[C@H]1CCC[C@H](C(=O)Nc2nnc(S(N)(=O)=O)s2)C1 (racemic) | stopped-flow | 14.9 |
| OC1CCN(c2ccc(/C=N/NC(=S)Nc3ccccc3)cc2)CC1 | – | 507 |
| NS(=O)(=O)c1nnc(NC(=O)CN2CCC(F)CC2)s1 | stopped-flow | 14.1 |
| Cc1cc(=O)oc2cc(OCCCCSC#N)ccc12 | stopped-flow | > 100000 |
| OC1CCN(c2ccc(/C=N/NC(=S)Nc3ccc(F)cc3)cc2)CC1 | – | 283 |
| Cc1ccccc1CC(=O)Nc1nnc(S(N)(=O)=O)s1 | stopped-flow | 25.7 |
| C[C@H]1c2cccc(O)c2C(=O)C2=C(O)[C@]3(O)C(=O)C(C(N)=O)=C(O)[C@@H](N(C)C)[C@@H]3[C@@H](O)[C@@H]21 | absorbance | 8970 |
